pEC50, pIC50, pKd: −log10 of the molar value. Where two headings read alike, the source gives them in different places.
What was measured:
HIV-1 = conditions: cited from earlier work
HIV-1 CA CTD = HIV-1 CA CTD (Human immunodeficiency virus type 1 group M subtype B, UniProt P12493); experiment: HTRF-based CAI binding competition assay; conditions: for inhibition at 50 µM: read-out: inhibition of CA CTD-CAI HTRF signal
C8166 cells = experiment: MTT cytotoxicity assay; format: cell-based, Human; conditions: 3 days
In short: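 C8166 T cells were maintained in RPMI 1640 with 10% FBS, penicillin and streptomycin. They were seeded at 4×10^4/well with serially diluted test compound and kept at 37°C, 5% CO2. Viability was measured by MTT after 3 days, and the 50% cytotoxic concentration was calculated.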

WT CA protein = WT CA protein (Human immunodeficiency virus type 1 group M subtype B, UniProt P12493); experiment: In vitro CA assembly assay; format: biochemical, HIV-1; conditions: 50 μM CA-WT, NaCl-dependent assembly, OD 350 nm
In short: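 Full-length WT CA (E. coli, pET11a) was dialysed into 50 mM sodium phosphate, pH 8.0, and mixed with test compound in 500 μl of that buffer. Assembly was started by adding 500 μl of the same buffer containing 4 M NaCl, pH 8.0. OD350 was read every 20 s for 30 min.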

[1] = test system: Gag polyprotein processing; experiment: Anti-p24 western blot of infected MT-4 cell lysates; format: cell-based; conditions: MT-4 cells, 3 days of HIV-1IIIB replication, anti-p24 immunoblotting
[2] = target: CAI-biotin peptide (biotinylated capsid assembly inhibitor peptide); experiment: BLI
[3] = target: GST-tagged HIV-1 capsid C-terminal domain (GST-CA CTD) (HIV-1); experiment: AlphaScreen or HTRF

Molecule: Cc1ccnc(SCc2nc3ccccc3s2)n1 [BMMP]
- pEC50 (HIV-1; ref Urano et al., 2011): 4.30 to 4.70

Molecule: Cc1ccc(NC(=O)NCCSCc2ccc(CN(C)C)o2)cc1Cl [CAP-1]
- pEC50 (HIV-1; ref Tang et al. 2003): ~4.15

Molecule: CO[C@H]1[C@H](OC(=O)c2ccc(C)[nH]2)[C@H](O)[C@@H](Oc2ccc3c(O)c(NC(=O)c4c[nH]c(C(=O)Nc5c(O)c6ccc(O[C@H]7OC(C)(C)[C@@H](OC)[C@H](OC(=O)c8ccc(C)[nH]8)[C@@H]7O)c(C)c6oc5=O)c4C)c(=O)oc3c2C)OC1(C)C [Coumermycin A1]
- pEC50 (HIV-1; ref Chen et al., 2016, Vozzolo et al. 2010): 5.10

Molecule: O=c1c2ccccc2[se]n1-c1ccccc1 [Ebselen]
- pEC50 (HIV-1; ref Thenin-Houssier et al., 2016): 5.47
- inhibition at 50 µM (HIV-1 CA CTD): < 3.2%

Molecule: C[C@H](CCC(=O)NCC(=O)O)[C@H]1CC[C@H]2[C@@H]3CC[C@@H]4C[C@H](O)CC[C@]4(C)[C@H]3C[C@H](O)[C@]12C [GDC, glycodeoxycholate]
- pEC50 (HIV-1; ref Lampel et al., 2015): 5.51
- inhibition at 50 µM (HIV-1 CA CTD): < 20%

Molecule: Cc1[nH]c2ccccc2c1CC(=O)N[C@@H](Cc1ccccc1)C(=O)N(C)c1ccccc1 [PF-3450074 (PF74)]
- pEC50 (HIV-1; ref Blair et al., 2010, Shi et al., 2011): 6.22 to 6.52

Molecule: C[C@H](CCC(=O)NCCS(=O)(=O)O)[C@H]1CC[C@H]2[C@@H]3[C@H](O)C[C@@H]4C[C@H](O)CC[C@]4(C)[C@H]3C[C@H](O)[C@]12C [TA, taurocholic acid]
- inhibition at 50 µM (HIV-1 CA CTD): < 20%

Molecule: Cc1cc(C=C2C(=O)C=CC2=O)cc(C)c1O [TX-1918]
- CC50 (C8166 cells): 20.8 µM
- inhibition of CA CTD-CAI HTRF signal (HIV-1 CA CTD; compound at 50 μM): > 70%
- effect on in vitro CA assembly (WT CA protein): inhibited CA assembly in vitro
- effect on CA p24 production / Gag Pr55 processing [1]: significant reductions in proteolyzed CA p24 with increasing concentrations

Molecule: CC(=O)Nc1cccc(-n2c(=O)n(C3CC3)c(=O)c3c(Nc4ccc(I)cc4F)n(C)c(=O)c(C)c32)c1 [trametinib]
- inhibition at 50 µM (HIV-1 CA CTD): < 3.2%

Molecule: GST-tagged HIV-1 capsid C-terminal domain (GST-CA CTD) (domain or fragment)
- pKd [2]: 8.15
- koff [2]: 0.000152 s⁻¹

Molecule: untagged CAI peptide (capsid assembly inhibitor)
- pIC50 [3]: 5.19

— article PMC6901019 (Antiviral research, 2019)
